The RNAGym collection of RNA variant scans (doi:10.1126/science.aae0568)
Variants at the floor of the assay were thinned out.

B1: tRNA (parent)
chain: GUUCCGUUGGCGUAAUGGUAACGCGUCUCCCUCCUAAGGAGAAGACUGCGGGUUCGAGUCCCGUACGGAACG

Variants of: B1
Experiment: yeast fitness relative to wild type (ratio to wild type); higher = fitter; tRNA-Arg(CCU), competitive growth, 37 C, YPD
How it was run: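 The tRNA-Arg(CCU) gene variants were made by chemical synthesis with a 3% per-site mutation rate at 69 sites and inserted at the native genomic locus of Saccharomyces cerevisiae. After pooling, the strains were competed in YPD at 37°C for 24 hours in six parallel replicates. Gene amplicons from the start population and each end population were read by 100-nucleotide paired-end sequencing, and Darwinian fitness relative to wild type was taken from genotype frequency changes. Genotypes needed ≥ 100 starting reads, and estimates < 0.5 were set to 0.5.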
With G39A C49U the yeast fitness was 0.842.
A40C A42G U47C C55A showed a yeast fitness of 0.587.
In the case of A40U C61G G68C, the yeast fitness is reported as 0.571.
Variant A40U C55U C61G has a yeast fitness of 0.507.
Work on G39A C46A C60G C61U yielded a yeast fitness of 0.512.
For A40G G56C, the yeast fitness was 0.725.
For A42U C49U, the yeast fitness was 0.975.
A40G C49U gave a yeast fitness of 0.883.
In the case of A40U A43C G67U, the yeast fitness is reported as 0.724.
For A42G C46U A65C, the yeast fitness was 0.665.
For G41A C49U G51C C61U, the yeast fitness was no more than 0.5.
With A43G A45G A70G the yeast fitness was 0.532.
A43G G56A C66U G68U gave a yeast fitness of 0.557.
For G39A G52A, the yeast fitness was 0.759.
Variant A43C C62G has a yeast fitness of 0.76.
A40G G51C A57U showed a yeast fitness of no more than 0.5.
Variant G41C C46U has a yeast fitness of 1.03.
Variant A42U C46U A57U has a yeast fitness of 0.538.
A42U A57U C61U gave a yeast fitness of no more than 0.5.
In the case of A40G G44C U53C C55A A65U, the yeast fitness is reported as no more than 0.5.
With A43G U53C C55U the yeast fitness was 0.561.
A42C C61G A65U showed a yeast fitness of 0.539.
With A40C U47C the yeast fitness was 0.904.
Variant A42C U59A A69U has a yeast fitness of 0.528.
With A42C U47C G58C the yeast fitness was 0.644.
In the case of G39C G48C G63C C66G, the yeast fitness is reported as no more than 0.5.
G38A G58A gave a yeast fitness of 1.06.
G41C A42U U64C G68C gave a yeast fitness of no more than 0.5.
Variant A40U U59C G68A has a yeast fitness of 0.569.
A40C G48C U59C showed a yeast fitness of no more than 0.5.
Variant G41C A42G G51A has a yeast fitness of 0.538.
A42C G48A G50A C61G gave a yeast fitness of 0.553.
G41C U54A gave a yeast fitness of 0.667.
For A40C C49G, the yeast fitness was 0.804.
Variant A40C C55A C66A has a yeast fitness of 0.578.
With A42C G50A C61G the yeast fitness was 0.793.
With A42G G44C C60G the yeast fitness was 0.606.
Work on G39C C49G G50C yielded a yeast fitness of no more than 0.5.
With A42G U64A the yeast fitness was 0.724.
For A42G U64C, the yeast fitness was 0.904.
With G39C A42G the yeast fitness was 0.653.
In the case of G39C A43U A69U, the yeast fitness is reported as 0.736.
Variant G41A C66U has a yeast fitness of 0.685.
G41A C66A gave a yeast fitness of 0.687.
A40C G51A C61U A69C showed a yeast fitness of 0.618.
Work on A42G U47G G50C yielded a yeast fitness of 0.608.
A43C G67C showed a yeast fitness of 0.867.
Work on A43C G67A yielded a yeast fitness of 0.685.
G41A G52A A69C showed a yeast fitness of 0.53.
In the case of G38C A43G C60U C62U A70C, the yeast fitness is reported as no more than 0.5.
Variant A43U G56A A57G has a yeast fitness of 0.691.
A40U A65G showed a yeast fitness of 1.01.
G38C U64A G68A showed a yeast fitness of no more than 0.5.
A40U U59A gave a yeast fitness of 0.678.
In the case of A42U G44C U54A C66U G67A, the yeast fitness is reported as no more than 0.5.
G38C A69U A70U showed a yeast fitness of no more than 0.5.
For G39A G51A U53A G63C, the yeast fitness was no more than 0.5.
For A40U G58C, the yeast fitness was 0.945.
For A40U G58U, the yeast fitness was 0.768.
G39C C62U showed a yeast fitness of 0.776.
A43G C66U showed a yeast fitness of 0.887.
For A43G C66G, the yeast fitness was 0.699.
A43C U53A gave a yeast fitness of 0.662.
For A42U A45U A69U, the yeast fitness was 0.707.
With A43G G51A A69C the yeast fitness was no more than 0.5.
Work on A43G C60U C62U C66U A70C yielded a yeast fitness of no more than 0.5.
Work on G39C C46U yielded a yeast fitness of 0.98.
In the case of G38C C62U A65G, the yeast fitness is reported as 0.502.
With A42U C61G A65C C66G the yeast fitness was 0.89.
A43U C49G A69C showed a yeast fitness of 0.512.
G39U A43G showed a yeast fitness of 0.811.
In the case of A40G G48C C61G A65U, the yeast fitness is reported as no more than 0.5.
Work on G38C U54C yielded a yeast fitness of 0.82.
A40G C62U A65C C66A showed a yeast fitness of no more than 0.5.
A43C C49U gave a yeast fitness of 0.964.
With G41C A43U G68U the yeast fitness was no more than 0.5.
For A42U G52C, the yeast fitness was 0.694.
A40C G50A showed a yeast fitness of 0.619.
Work on A42U A65C yielded a yeast fitness of 0.81.
Work on A43C G48A G58C yielded a yeast fitness of 0.689.
For A43C A70G, the yeast fitness was 1.05.
In the case of A42G G63A, the yeast fitness is reported as 0.684.
A43U G44A C46A showed a yeast fitness of 0.654.
G39A G58C A69U showed a yeast fitness of 0.773.
Work on A42G C46A yielded a yeast fitness of 0.908.
In the case of A42G C46G, the yeast fitness is reported as 0.886.
G41A G50C showed a yeast fitness of 0.676.
In the case of A42U C55U A69C, the yeast fitness is reported as 0.511.
For A43U C46A A65C, the yeast fitness was 0.688.
A42C U54A showed a yeast fitness of 0.567.
A42C U54C gave a yeast fitness of 0.796.
A40U C61G G68C A70G showed a yeast fitness of no more than 0.5.
Variant A40C U47A A69G has a yeast fitness of 0.54.
Work on A42G C46U A57C yielded a yeast fitness of no more than 0.5.
In the case of G39C C49A, the yeast fitness is reported as 0.664.
Work on A43C G56A C61A yielded a yeast fitness of 0.525.
G38C A57G showed a yeast fitness of 0.617.
A40G U64C showed a yeast fitness of 0.972.
Variant A40C G67A has a yeast fitness of 0.846.
A42G A57U G67C showed a yeast fitness of no more than 0.5.
Work on G39C C55A yielded a yeast fitness of 0.643.
In the case of A43U G51C A57C C60G G67A, the yeast fitness is reported as 0.663.
In the case of A43C A45G G58C, the yeast fitness is reported as 0.685.
Work on A43C G68U yielded a yeast fitness of 0.868.
A43C A69C showed a yeast fitness of 1.04.
Variant A43C A69U has a yeast fitness of 1.12.
For A40G U54C G68C, the yeast fitness was no more than 0.5.
With A40U C60A the yeast fitness was 0.604.
With A40U U64C the yeast fitness was 1.08.
A40G G68U gave a yeast fitness of 0.857.
In the case of A40G A43G C55U, the yeast fitness is reported as 0.565.
Variant G38C A45G has a yeast fitness of 0.641.
With G39C U59A C60G the yeast fitness was 0.541.
Work on A43C G44C C55G C62U C66U yielded a yeast fitness of no more than 0.5.
For A40U U53G, the yeast fitness was 0.638.
A40U U53A showed a yeast fitness of 0.774.
In the case of A40C A42U A43C G48A, the yeast fitness is reported as 0.55.
In the case of A42G A65G, the yeast fitness is reported as 0.735.
A42U G63A A65G showed a yeast fitness of 0.572.
Work on A42G A43U C46U C62U yielded a yeast fitness of 0.551.
A42G G51A C60A showed a yeast fitness of no more than 0.5.
A40U A45U C49U showed a yeast fitness of 0.63.
In the case of G41C A42G A70G, the yeast fitness is reported as 0.593.
A40U A42G A57U showed a yeast fitness of 0.576.
With A42C G58A the yeast fitness was 0.951.
Work on G38A C62U A70U yielded a yeast fitness of 0.577.
In the case of G39C C66U, the yeast fitness is reported as 0.633.
For G39A A45C, the yeast fitness was 1.03.
With G38C C61G C66U A69U the yeast fitness was no more than 0.5.
In the case of G38C G56U, the yeast fitness is reported as 0.633.
Variant A43C C46A G48C G63A has a yeast fitness of 0.62.
A40G A70C showed a yeast fitness of 0.946.
In the case of A40C G52C G67A, the yeast fitness is reported as 0.55.
With A43U C55A A65U the yeast fitness was 0.515.
Work on G41A C55U U59A A70U yielded a yeast fitness of no more than 0.5.
Variant A42C A45C G48A A65G has a yeast fitness of 0.671.
With A42G G68C the yeast fitness was 0.798.
With G39A G50A C66U the yeast fitness was no more than 0.5.
Variant A43C U64G has a yeast fitness of 0.618.
A40U A43G A57G showed a yeast fitness of no more than 0.5.
For G41A G52C C61U C62U, the yeast fitness was no more than 0.5.
With G39A A45C A69C the yeast fitness was 0.804.
In the case of A42C C62A, the yeast fitness is reported as 0.719.
With A42C C62U the yeast fitness was 0.829.
With G38C C46A C62G C66U the yeast fitness was no more than 0.5.
Work on G41A C49U G63A yielded a yeast fitness of 0.678.
For A42U G56A G63C, the yeast fitness was no more than 0.5.
For A42G C61G C66U, the yeast fitness was no more than 0.5.
For A40U G48A C60A U64C A69C, the yeast fitness was no more than 0.5.
Variant G41C C66A has a yeast fitness of 0.621.
G38C A40C G51C C62U A69U gave a yeast fitness of no more than 0.5.
With G41A G67U G68C the yeast fitness was 0.507.
For G38C G39C C46U A69U, the yeast fitness was no more than 0.5.
With A42G C49G C61G the yeast fitness was no more than 0.5.
In the case of G39A A65U, the yeast fitness is reported as 0.791.
With A40U A45U G48A the yeast fitness was 0.998.
For G38C A43U A45G, the yeast fitness was no more than 0.5.
G39A A43C showed a yeast fitness of 0.796.
Work on A40C A57G C61U yielded a yeast fitness of 0.573.
In the case of A40C A57G C61G, the yeast fitness is reported as no more than 0.5.
G41A G48C G67C gave a yeast fitness of no more than 0.5.
A42G G56U showed a yeast fitness of 0.565.
With A42U C55G the yeast fitness was 0.616.
For G38C A70C, the yeast fitness was 0.738.
For G41A A42G A70U, the yeast fitness was no more than 0.5.
In the case of G39A G67A, the yeast fitness is reported as 0.769.
For A43G G68A, the yeast fitness was 0.873.
